This test concerns the target human GPR68 (Homo sapiens, UniProt Q15743). Put plainly: GloSensor cAMP assay, proton-mediated Gs-cAMP production at human GPR68. Type of test: cell-based. Conditions: for Δ: difference of Log(αβ/KB) from that of 1; for Δ / −Log (KB) / Log (αβ/KB): human GPR68; for Log (α): affinity cooperativity; for Log (α) / Log (β): human GPR68, HEK293T, Gs-cAMP; for Log (α) / −Log (KB) / Log (αβ/KB) / Log (β): mean ± SEM; for −Log (KB): allosteric binding affinity from functional assay; for Log (αβ/KB): allosteric index; for Log (β): efficacy cooperativity. In a few lines:
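HEK293T cells were transiently transfected with receptor and GloSensor cAMP plasmids, overnight (16–20 h). Cells were plated on poly-L-Lys in DMEM + 1% dFBS for 6–24 h, then loaded with 3.5 mM luciferin (HBSS, 20 mM TAPS, pH 8.40) for 1 h at 37 °C. Drug was applied in Ca/Mg-free HBSS pH buffers (MES 5.60–6.70, HEPES 6.80–8.20, TAPS 8.30–8.60) with 10 μM Ro 20-1724. Luminescence was read at 20–30 min.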
(In general: Changes in cAMP serve as a functional read-out for many G protein-coupled receptors.)

Each structure is given as a SMILES string.

Sequence of human GPR68 (Q15743 whole entry): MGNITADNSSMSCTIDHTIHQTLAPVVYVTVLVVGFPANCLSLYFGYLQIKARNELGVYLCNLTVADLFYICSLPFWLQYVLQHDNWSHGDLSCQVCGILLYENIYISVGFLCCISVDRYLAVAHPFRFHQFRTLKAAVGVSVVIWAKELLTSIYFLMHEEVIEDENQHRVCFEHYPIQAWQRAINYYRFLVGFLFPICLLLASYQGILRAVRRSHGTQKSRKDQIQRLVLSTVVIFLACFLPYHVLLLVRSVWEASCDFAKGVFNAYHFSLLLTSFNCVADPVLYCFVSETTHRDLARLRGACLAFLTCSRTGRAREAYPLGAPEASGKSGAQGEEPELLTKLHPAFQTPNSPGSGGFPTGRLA

The molecule `CNc1nc(NCc2ccccc2)nc(-c2ccccc2CO)n1` [Compound 5] showed a Kb of 30.9 µM and a Δ of 0.05.

With `COc1ccc(CNc2nc(N)nc(-c3ccccc3CO)n2)cc1` [Compound 55], the Kb was 457 µM and the Δ is reported as −0.70.

For the molecule `CCOc1ccc(-c2nc(N)nc(NCc3ccccc3)n2)c(CO)c1` [Compound 37, (2-(4-Amino-6-(benzylamino)-1,3,5-triazin-2-yl)-5-ethoxyphenyl)methanol], the Kb is 42.7 µM and the Δ is 0.03.

In the case of `Nc1nc(NCc2ccccc2C(F)(F)F)nc(-c2ccccc2CO)n1` [Compound 47, (2-(4-Amino-6-((2-(trifluoromethyl)benzyl)amino)-1,3,5-triazin-2-yl)phenyl)methanol], the Kb is 8.91 µM and the Δ is reported as 0.65.

As for `COc1ccc(-c2nc(N)nc(NCc3ccccc3)n2)c(CO)c1` [Compound 30], the Kb was 75.9 µM and the Δ was −0.34.

Turning to `Nc1cc(-c2ccccc2CO)nc(NCc2ccccc2)n1` [Compound 10, (2-(6-Amino-2-(benzylamino)pyrimidin-4-yl)phenyl)methanol], the “Log (α)” value is “Weak PAM”, the “−Log (KB)” value is reported as “Weak PAM”, the “Log (αβ/KB)” value is reported as “Weak PAM” and the Δ entry is reported as “Weak PAM”. The “Log (β)” value is “Weak PAM”.

As for `Nc1nc(NCc2ccccc2)nc(-c2ccc(F)cc2CO)n1` [Compound 23, (2-(4-Amino-6-(benzylamino)-1,3,5-triazin-2-yl)-5-fluorophenyl)-methanol], the Kb was 26.3 µM and the Δ is on record as 0.15.

In turn, `CC(C)Oc1ccc(CNc2nc(N)nc(-c3ccccc3CO)n2)cc1` [Compound 57, (2-(4-Amino-6-((4-isopropoxybenzyl)amino)-1,3,5-triazin-2-yl)-phenyl)methanol] had a Kb of 10.2 µM and a Δ of 0.38.

For `Cc1ccccc1CNc1nc(N)nc(-c2ccccc2CO)n1` [Compound 50, (2-(4-Amino-6-((2-methylbenzyl)amino)-1,3,5-triazin-2-yl)-phenyl)methanol], the Kb was 20 µM and the Δ amounted to 0.26.

As for `Nc1nc(NCCCc2ccccc2)nc(-c2ccccc2CO)n1` [Compound 62], the Kb was 6.03 µM and the Δ was 0.80.

In turn, `Nc1nc(NCc2ccccc2)nc(-c2cc(Cl)ccc2CO)n1` [Compound 27, (2-(4-Amino-6-(benzylamino)-1,3,5-triazin-2-yl)-4-chlorophenyl)methanol] had a Kb of 32.4 µM and a Δ of 0.47.

Regarding `Nc1nc(NCc2ccccc2F)nc(-c2ccccc2CO)n1` [Compound 41, (2-(4-Amino-6-((2-fluorobenzyl)amino)-1,3,5-triazin-2-yl)-phenyl)methanol], the Kb was 53.7 µM and the Δ was 0.25.

As to `Nc1nc(NCc2ccccc2)nc(-c2c(F)cccc2CO)n1` [Compound 25, (2-(4-Amino-6-(benzylamino)-1,3,5-triazin-2-yl)-3-fluorophenyl)-methanol], the Kb was 204 µM and the Δ is listed as −0.12.

In turn, `Nc1nc(NCc2ccc(C(F)(F)F)cc2)nc(-c2ccccc2CO)n1` [Compound 49, (2-(4-Amino-6-((4-(trifluoromethyl)benzyl)amino)-1,3,5-triazin-2-yl)phenyl)methanol] gave a Kb of 9.33 µM and a Δ of 0.79.

Turning to `Nc1nc(NCc2cccc(F)c2)nc(-c2ccccc2CO)n1` [Compound 42, (2-(4-Amino-6-((3-fluorobenzyl)amino)-1,3,5-triazin-2-yl)-phenyl)methanol], the Kb was 30.2 µM and the Δ is recorded as 0.24.

For the molecule `Nc1nc(NCCc2ccc(Oc3ccccc3)cc2)nc(-c2c(F)cccc2CO)n1` [Compound 75, (2-(4-Amino-6-((4-phenoxyphenethyl)amino)-1,3,5-triazin-2-yl)-3-fluorophenyl)methanol], the Kb was 8.91 µM and the Δ amounted to 0.82.

Regarding `Cc1cccc(CNc2nc(N)nc(-c3ccccc3CO)n2)c1` [Compound 51, (2-(4-Amino-6-((3-methylbenzyl)amino)-1,3,5-triazin-2-yl)-phenyl)methanol], the Kb is 39.8 µM and the Δ is given as 0.26.

`Cc1ccc(CNc2nc(N)nc(-c3ccccc3CO)n2)cc1` [Compound 52, (2-(4-Amino-6-((4-methylbenzyl)amino)-1,3,5-triazin-2-yl)-phenyl)methanol]: the Kb is 41.7 µM and the Δ is on record as 0.29.

`Nc1nc(NCc2ccccc2)nc(-c2c(Cl)cccc2CO)n1` [Compound 28, (2-(4-Amino-6-(benzylamino)-1,3,5-triazin-2-yl)-3-chlorophenyl)methanol] gave a Kb of 37.2 µM and a Δ of 0.25.

The molecule `Nc1nc(NCc2ccccc2Cl)nc(-c2ccccc2CO)n1` [Compound 44, (2-(4-Amino-6-((2-chlorobenzyl)amino)-1,3,5-triazin-2-yl)-phenyl)methanol] had a Kb of 8.51 µM and a Δ of 0.63.

Molecule `CCOc1ccc(CNc2nc(N)nc(-c3ccccc3CO)n2)cc1` [Compound 56, (2-(4-Amino-6-((4-ethoxybenzyl)amino)-1,3,5-triazin-2-yl)-phenyl)methanol] had a Kb of 17 µM and a Δ of 0.26.

On to `CC(=O)c1ccccc1-c1nc(N)nc(NCc2ccccc2)n1` [Compound 15, 1-(2-(4-Amino-6-(benzylamino)-1,3,5-triazin-2-yl)phenyl)ethan-1-one], for which the “Log (α)” value is recorded as “Weak PAM”, the “−Log (KB)” value is recorded as “Weak PAM”, the “Log (αβ/KB)” value is listed as “Weak PAM” and the Δ entry is “Weak PAM”. The “Log (β)” value was “Weak PAM”.

The molecule `Nc1nc(NCc2cccc(C(F)(F)F)c2)nc(-c2ccccc2CO)n1` [Compound 48, (2-(4-Amino-6-((3-(trifluoromethyl)benzyl)amino)-1,3,5-triazin-2-yl)phenyl)methanol] gave a Kb of 7.76 µM and a Δ of 0.76.

The molecule `Nc1nc(NCCCc2ccc(Oc3ccccc3)cc2)nc(-c2c(F)cccc2CO)n1` [Compound 76, (2-(4-Amino-6-((3-(4-phenoxyphenyl)propyl)amino)-1,3,5-triazin-2-yl)-3-fluorophenyl)methanol] showed a Kb of 11.5 µM and a Δ of 0.81.

Molecule `Nc1nc(NCc2ccc(F)cc2)nc(-c2c(F)cccc2CO)n1` [Compound 68, (2-(4-Amino-6-((4-fluorobenzyl)amino)-1,3,5-triazin-2-yl)-3-fluorophenyl)methanol] had a Kb of 35.5 µM and a Δ of 0.24.

Consider `COc1cccc(CNc2nc(N)nc(-c3ccccc3CO)n2)c1` [Compound 54, (2-(4-Amino-6-((3-methoxybenzyl)amino)-1,3,5-triazin-2-yl)-phenyl)methanol], for which the Kb is 77.6 µM and the Δ is −0.09.

Take `CNCc1ccccc1-c1nc(N)nc(NCc2ccccc2)n1` [Compound 19, N^2-Benzyl-6-(2-((methylamino)methyl)phenyl)-1,3,5-triazine-2,4-diamine]: the “Log (α)” value is recorded as “Weak PAM”, the “−Log (KB)” value was “Weak PAM”, the “Log (αβ/KB)” value is given as “Weak PAM” and the Δ result was “Weak PAM”. Also, the “Log (β)” value is on record as “Weak PAM”.

In the case of `Nc1nc(NCc2ccccc2)nc(-c2ccccc2)n1` [Compound 13, N^2-Benzyl-6-phenyl-1,3,5-triazine-2,4-diamine], the “Log (α)” value is reported as “Inactive”, the “−Log (KB)” value was “Inactive”, the “Log (αβ/KB)” value is listed as “Inactive” and the Δ entry is listed as “Inactive”. The “Log (β)” value was “Inactive”.

Consider `Nc1nc(NCc2ccc(F)cc2)nc(-c2ccccc2CO)n1` [Compound 43, (2-(4-Amino-6-((4-fluorobenzyl)amino)-1,3,5-triazin-2-yl)-phenyl)methanol], for which the Kb is 107 µM and the Δ amounted to 0.11.

Regarding `NCc1ccccc1-c1nc(N)nc(NCc2ccccc2)n1` [Compound 18, 6-(2-(Aminomethyl)phenyl)-N^2-benzyl-1,3,5-triazine-2,4-diamine], the Kb is 138 µM and the Δ was −0.30.

With `COc1ccccc1CNc1nc(N)nc(-c2c(F)cccc2CO)n1` [Compound 70, (2-(4-Amino-6-((2-methoxybenzyl)amino)-1,3,5-triazin-2-yl)-3-fluorophenyl)methanol], the Kb was 77.6 µM and the Δ is recorded as −0.19.

`Nc1nc(NCCCc2ccccc2)nc(-c2c(F)cccc2CO)n1` [Compound 73, (2-(4-Amino-6-((3-phenylpropyl)amino)-1,3,5-triazin-2-yl)-3-fluorophenyl)methanol] had a Kb of 33.9 µM and a Δ of 0.36.

Take `Nc1nc(NCc2ccccc2)nc(-c2cc(F)ccc2CO)n1` [Compound 24, (2-(4-Amino-6-(benzylamino)-1,3,5-triazin-2-yl)-4-fluorophenyl)-methanol]: the Kb was 26.3 µM and the Δ is on record as 0.38.

In turn, `Nc1nc(NCCCCc2ccccc2)nc(-c2cc(Cl)ccc2CO)n1` [Compound 79, (2-(4-Amino-6-((4-phenylbutyl)amino)-1,3,5-triazin-2-yl)-4-chlorophenyl)methanol] had a Kb of 10.5 µM and a Δ of 0.83.

As for `COc1cccc(-c2nc(N)nc(NCc3ccccc3)n2)c1CO` [Compound 29, (2-(4-Amino-6-(benzylamino)-1,3,5-triazin-2-yl)-6-methoxyphenyl)methanol], the Kb was 69.2 µM and the Δ was −0.45.

Source of the values: paper PMC6923801 (Journal of medicinal chemistry, 2019).
